These results are taken from ChEMBL document CHEMBL1154100, “Tetrahydroisoquinolines as dopaminergic ligands: 1-Butyl-7-chloro-6-hydroxy-tetrahydroisoquinoline, a new compound with antidepressant-like activity in mice” (Bioorg Med Chem, 2009).

For one assay, the species on record is Rattus norvegicus. Briefly: Selectivity for Wistar rat dopamine D2 receptor over Wistar rat dopamine D1 receptor.
The next assay deals with D(1A) dopamine receptor (Rattus norvegicus, UniProt P18901). Nature of the assay: Displacement of [3H]SCH23390 from dopamine D1 receptor in Wistar rat striatal membrane by liquid scintillation counting. It is filed as cell membranes, Striatum. The essentials: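 Female Wistar rat striatum homogenized in 50 mM Tris-HCl pH 7.4, then washed twice at 49,000g. Membranes were resuspended in Tris-ions buffer (NaCl, CaCl2, KCl, MgCl2, 0.1% ascorbate). [3H]-SCH23390 displacement was read by filtration and scintillation counting. Ki was derived using KD 0.36 nM; 3–6 independent runs in duplicate, mean SEM.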

Another assay concerns the target D(2) dopamine receptor (Rattus norvegicus, UniProt P61169). Nature of the assay: Displacement of [3H]raclopride from dopamine D2 receptor in Wistar rat striatal membrane by liquid scintillation counting. It is filed as cell membranes, Striatum. Conditions: for Ki: read-out: pKi (converted); for pKi: read-out: Ki. A digest of the protocol:
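Striata from female Wistar rats (200–220 g) were homogenized in 50 mM Tris-HCl (pH 7.4) and centrifuged twice at 49,000g for 15 min at 4 °C. Membranes were resuspended in Tris buffer containing 120 mM NaCl, 2 mM CaCl₂, 5 mM KCl, 1 mM MgCl₂ and 0.1% ascorbic acid (pH 7.4). Samples were filtered, washed with cold buffer and counted by scintillation. Ki was derived using a [³H]raclopride KD of 1,25 nM, from 3–6 determinations run in duplicate.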

The target in assay [1] is Sodium-dependent dopamine transporter (Rattus norvegicus) (UniProt P23977). Briefly: Inhibition of DAT in Wistar rat striatal synaptosomes at 100 uM by [3H]dopamine uptake assay. In kind it is subcellular. Conditions: Brain. A digest of the protocol: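 Synaptosomes were prepared from female Wistar rat striatum at 0–4 °C. Tissue was homogenized in 0.32 M sucrose, spun twice at 1000g for 10 min, and the pooled supernatants were spun at 16,000g for 30 min. The pellet was taken up in Krebs medium (pH 7.6, with glucose). Samples were preincubated for 10 min at 37 °C with pargyline, then given 0.5 nM final [³H]dopamine for 10 min. Uptake was stopped by ice-cold dilution and rapid fiberglass filtration.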

Another assay concerns Mus musculus. Briefly: Antidepressant-like activity in NMRI mouse assessed as reduction in immobility time at 16 mg/kg, ip by forced swimming test relative to control. It is filed as functional. Details: scale not given: the % may be the effect or the level left. As to conditions: route intraperitoneal. A digest of the protocol: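 Naive male NMRI mice (25–30 g) were used in randomized groups of n = 10 and tested in the dark phase. Injections (10 mL/kg) were given 30 min before testing, and saline was the vehicle. Each animal, not pre-tested, swam for 6 min in a cylinder 12 cm wide holding 13 cm of water at 23–24 °C. Immobility was scored over the last 4 min, and groups were compared with ANOVA and Fisher PLSD.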

pKi: −log10 of the molar value. Calls of active or inactive are those of the source. No cut-off for these calls is given here.

Sequence of D(1A) dopamine receptor (P18901 whole entry): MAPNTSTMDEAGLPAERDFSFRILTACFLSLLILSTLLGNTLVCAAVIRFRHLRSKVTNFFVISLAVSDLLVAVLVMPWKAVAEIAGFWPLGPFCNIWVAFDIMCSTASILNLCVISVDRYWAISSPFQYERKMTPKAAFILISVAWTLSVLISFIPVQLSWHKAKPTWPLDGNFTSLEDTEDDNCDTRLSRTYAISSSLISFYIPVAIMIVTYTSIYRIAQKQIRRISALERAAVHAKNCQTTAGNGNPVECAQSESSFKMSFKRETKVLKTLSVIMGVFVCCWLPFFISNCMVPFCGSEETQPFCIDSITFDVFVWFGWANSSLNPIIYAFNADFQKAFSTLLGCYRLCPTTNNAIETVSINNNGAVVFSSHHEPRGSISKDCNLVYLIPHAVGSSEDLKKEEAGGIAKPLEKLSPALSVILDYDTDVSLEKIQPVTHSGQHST
Sequence of D(2) dopamine receptor (P61169 whole entry): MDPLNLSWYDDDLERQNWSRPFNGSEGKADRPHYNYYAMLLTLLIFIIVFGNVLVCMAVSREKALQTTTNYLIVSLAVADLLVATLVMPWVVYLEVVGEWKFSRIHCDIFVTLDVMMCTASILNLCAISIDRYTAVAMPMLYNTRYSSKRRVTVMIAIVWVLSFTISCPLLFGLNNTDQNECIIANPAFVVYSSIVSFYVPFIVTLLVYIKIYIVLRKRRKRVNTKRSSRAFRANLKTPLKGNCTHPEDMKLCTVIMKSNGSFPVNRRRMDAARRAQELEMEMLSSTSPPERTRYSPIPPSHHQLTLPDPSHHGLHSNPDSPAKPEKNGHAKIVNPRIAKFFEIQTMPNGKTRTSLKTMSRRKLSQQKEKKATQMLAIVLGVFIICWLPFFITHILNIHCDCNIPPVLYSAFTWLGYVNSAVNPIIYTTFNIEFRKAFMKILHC
Sequence of Sodium-dependent dopamine transporter (Rattus norvegicus) (P23977 whole entry): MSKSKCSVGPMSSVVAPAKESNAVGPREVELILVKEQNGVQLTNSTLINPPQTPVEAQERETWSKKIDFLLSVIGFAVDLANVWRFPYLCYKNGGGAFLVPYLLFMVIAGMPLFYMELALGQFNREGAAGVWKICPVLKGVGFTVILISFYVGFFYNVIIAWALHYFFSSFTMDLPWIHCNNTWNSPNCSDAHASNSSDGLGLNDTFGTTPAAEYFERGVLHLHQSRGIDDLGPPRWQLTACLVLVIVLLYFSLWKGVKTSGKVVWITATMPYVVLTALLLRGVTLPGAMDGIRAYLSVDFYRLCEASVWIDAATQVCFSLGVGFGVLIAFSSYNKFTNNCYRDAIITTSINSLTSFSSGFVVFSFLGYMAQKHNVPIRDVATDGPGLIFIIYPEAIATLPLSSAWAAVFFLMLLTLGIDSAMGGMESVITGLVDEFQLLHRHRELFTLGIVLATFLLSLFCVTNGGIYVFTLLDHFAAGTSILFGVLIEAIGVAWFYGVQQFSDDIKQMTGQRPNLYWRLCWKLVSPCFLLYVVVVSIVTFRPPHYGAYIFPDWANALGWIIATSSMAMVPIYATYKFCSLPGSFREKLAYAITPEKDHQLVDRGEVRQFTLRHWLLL

Take `O=C(CCCN1CCC(O)(c2ccc(Cl)cc2)CC1)c1ccc(F)cc1`: the fold change (FC) in the assay listed under Rattus norvegicus was determined as 20.
`Oc1cc2c(cc1Cl)CCNC2c1ccccc1` (configuration not stated) had a negative logarithm of the Ki (pKi) at D(1A) dopamine receptor of 6.61. Further, the Ki at D(2) dopamine receptor is 1120 nM. Further, the fold change (FC) in the assay filed under Rattus norvegicus was found to be 0.2. In assay [1], the outcome was inactive.
As to `CCCCC1NCCc2cc(Cl)c(O)cc21` (configuration not stated), the negative logarithm of the Ki (pKi) is 5.92 at D(1A) dopamine receptor and 7.04 on D(2) dopamine receptor. Moreover, in the assay filed under Rattus norvegicus, the fold change (FC) is 17. Moreover, in assay [1], the result was inactive.
`Oc1cc2c(cc1Cl)CCNC2Cc1ccccc1` (configuration not stated): the negative-log Ki (pKi) at D(1A) dopamine receptor was 6.49. For the same molecule, on D(2) dopamine receptor, the pKi is 7.15 and the Ki was 66.4 nM. Moreover, in the assay filed under Rattus norvegicus, the fold change (FC) amounted to 4.8. The outcome in assay [1] was inactive.
As to `CCCCC1c2cc(OC)c(Cl)cc2CCN1C` (configuration not stated), the pKi at D(1A) dopamine receptor was 5.14. In addition, at D(2) dopamine receptor, the Ki is 3770 nM. Besides, the fold change (FC) in the assay listed under Rattus norvegicus amounted to 2.7. In assay [1], the result was inactive.
For `COc1cc2c(cc1Cl)CCN(C)C2Cc1ccccc1` (configuration not stated) the same measures were 5.79, 1530 nM, 0.8 and “inactive”.
The like results for `COc1cc2c(cc1Cl)CCNC2c1ccccc1` (configuration not stated) were, in that order, 5.22, 6140 nM, 1.2 and “inactive”.
Consider `CN(C)CCCN1c2ccccc2CCc2ccccc21` [IMIPRAMINE], for which the Activity with Mus musculus is 32%.

As a reminder, the pKi is the negative decadic logarithm of the Ki, by convention in mol/L.
